Most compounds without a hit are left out; they make up all but 2.3% or so of the library.
TRPC6 inhibitor: inhibitors of mouse TRPC6 channel. Q61143. HEK293-TRPC6, membrane potential dye, ACh-evoked depolarization; stronger effect = lower value. B-score at 10 µM. hit rate 1.1% among 310,000. AID 2553;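 active = B-score under library mean minus 3 SD, initial fluorescence not abnormally high, positive integrated signal ratio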;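 note: B-score derived from integrated fluorescence ratio over the kinetic read; more negative B-score means stronger inhibition of depolarization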
TRPC4 agonist: activators of mouse TRPC4 channel; Q9QUQ5; AID 2237; B-score at 10 µM; hit rate 0.49% among 310,000; HEK293 TRPC4beta/mu-opioid, Fluo4 calcium fluorescence; stronger effect = higher value;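 active = B-score above 5 SD of library B-scores, and initial fluorescence ratio not above library mean plus 5 SD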;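 note: positive B-score marks a calcium rise read as TRPC4 activation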
Target sequence (Q9QUQ5 whole entry, looked up): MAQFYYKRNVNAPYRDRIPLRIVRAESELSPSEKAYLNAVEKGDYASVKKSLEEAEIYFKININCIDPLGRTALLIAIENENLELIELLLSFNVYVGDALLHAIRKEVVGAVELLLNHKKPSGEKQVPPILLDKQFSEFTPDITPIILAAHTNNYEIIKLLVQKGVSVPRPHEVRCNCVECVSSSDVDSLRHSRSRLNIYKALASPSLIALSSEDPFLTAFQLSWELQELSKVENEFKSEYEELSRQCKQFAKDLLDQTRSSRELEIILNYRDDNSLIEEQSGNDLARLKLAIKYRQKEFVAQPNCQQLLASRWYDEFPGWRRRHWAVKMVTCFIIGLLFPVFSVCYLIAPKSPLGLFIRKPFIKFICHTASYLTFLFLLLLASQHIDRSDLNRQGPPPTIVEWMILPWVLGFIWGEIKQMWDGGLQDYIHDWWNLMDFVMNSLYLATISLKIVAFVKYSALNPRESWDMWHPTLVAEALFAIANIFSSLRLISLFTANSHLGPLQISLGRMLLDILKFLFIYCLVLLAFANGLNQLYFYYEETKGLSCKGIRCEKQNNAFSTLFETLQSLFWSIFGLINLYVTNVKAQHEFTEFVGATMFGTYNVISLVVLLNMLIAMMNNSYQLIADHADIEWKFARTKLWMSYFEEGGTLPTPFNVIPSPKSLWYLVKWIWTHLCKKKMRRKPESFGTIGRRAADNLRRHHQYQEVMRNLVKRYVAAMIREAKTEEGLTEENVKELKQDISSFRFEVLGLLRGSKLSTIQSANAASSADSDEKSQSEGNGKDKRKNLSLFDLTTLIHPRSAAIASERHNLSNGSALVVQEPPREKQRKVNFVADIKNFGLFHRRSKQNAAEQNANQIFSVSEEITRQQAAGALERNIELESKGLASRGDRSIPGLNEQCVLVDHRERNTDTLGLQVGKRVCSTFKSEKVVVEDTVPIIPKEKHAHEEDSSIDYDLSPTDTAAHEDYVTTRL
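Test system: HEK293 cells stably co-expressing mouse TRPC4beta and mu-opioid receptor | Schedule: Fluo4 dye loading 45 min at room temperature, 110 s recording | Measured by: Kinetic Fluo4 calcium fluorescence, 5 s baseline at 1 Hz | Evaluation: B score of integrated ratio | Controls: Buffer (low) and maximal DAMGO (high)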
TRPC4 PAM: allosterically enhances the mouse TRPC4 cation channel. AID 2227. Q9QUQ5. HEK293 TRPC4beta/mu-opioid, DAMGO EC20, Fluo-4 Ca2+ flux; stronger effect = higher value. hit rate 0.42% among 310,000. B-score at 10 µM;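 active = B-score of calcium response area above 5 SD of library B-scores, with initial fluorescence ratio within 5 SD of library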;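 note: B-score of integrated fluorescence ratio over time as area under calcium response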
TRPC4 block: TRPC4 (mouse) channel inhibition; Q9QUQ5; HEK293 TRPC4beta/mu-opioid, DAMGO-evoked Fluo4 calcium flux; stronger effect = lower value; B-score at 10 µM; hit rate 0.39% among 300,000;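 active = B-score over 3 SD under the library average, no early fluorescence shift, positive overall ratio signal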
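test system = HEK293 cells with stable TRPC4beta plus mu-opioid receptor expression | detection = Fluo4 Ca2+ flux fluorescence | read-out = integrated fluorescence ratio relative to baseline, converted to per-well B score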
TRPC6 activator: activates the mouse TRPC6 cation channel; HEK293-TRPC6 membrane potential dye fluorescence; stronger effect = higher value; B-score at 10 µM; hit rate 0.13% among 310,000; AID 2550;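 active = B-score of the integrated fluorescence ratio above library mean plus 3 SD, and starting fluorescence ratio within library mean plus 5 SD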;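 note: higher score means more depolarization so channel activation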
TRPC4 sel inh 2: second selectivity test of TRPC6 inhibitors: effect on mouse TRPC4; shares compounds with TRPC6 inhibitor; HEK293 TRPC4/MOR, membrane potential dye fluorescence; channel activated by saturating DAMGO dose; inhibition, % at 10 µM; hit rate 42% among 920; AID 2776;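 active = compounds whose fluorescence signal differed from control wells by over 3 SD, either direction, in both duplicate plates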
TRPC4 spec: mouse TRPC4 off-target activity of TRPC6 inhibitors; activity change, negative = inhibition, % at 10 µM; shares compounds with TRPC6 inhibitor; HEK293 TRPC4/mu-opioid, membrane potential fluorescence; hit rate 61% among 920;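 active = rise or fall in signal beyond 3 SD of buffer-only wells in both replicate plates, either sign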;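 note: integrated kinetic ratio of fluorescence range over baseline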
HEK293 MPD ctr 2-1: second check of TRPC6 inhibitor effects in parental HEK293 cells | parental HEK293 membrane potential dye fluorescence; maximal acetylcholine challenge after compound addition | signal change vs control, % at 10 µM | shares compounds with TRPC6 inhibitor | hit rate 31% among 920;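 active = membrane potential signal moving either way by over 3 SD of the maximum-effect control, in both duplicate plates, meaning non-specific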
HEK293 MPD ctr-1: checks TRPC6 inhibitor effects in parental HEK293 cells | parental HEK293 membrane potential dye fluorescence | hit rate 60% among 920 | membrane potential signal change, % at 10 µM | AID 2780 | shares compounds with TRPC6 inhibitor;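 active = membrane potential signal shifting up or down by more than 3 SD of buffer-only wells, on both duplicate plates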
HEK293 MPD ctr-2: counter-screen for TRPC6 modulators: effect in parental HEK293 cells; shares compounds with TRPC6 inhibitor; membrane potential dye fluorescence; membrane potential signal change, % at 10 µM; hit rate 51% among 2,400; AID 488924;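 active = membrane potential signal moves up or down beyond 5 SD from buffer-only wells, on both duplicate plates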
HEK293 MPD ctr 2-2: parental HEK293 nonspecific activity of TRPC6 modulators, second screen; shares compounds with TRPC6 inhibitor; membrane potential dye fluorescence; after compound, maximal acetylcholine stimulation; inhibition, % at 10 µM; hit rate 14% among 2,400;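 active = membrane potential signal drops by more than 5 SD from the mean control signal, in both duplicate plates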;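 note: plate controls were acetylcholine ECmax control wells for no effect and buffer only wells for full effect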
TRPC4/MOR mod: selectivity of TRPC6 modulators against mouse TRPC4 | hit rate 69% among 2,400 | percent change from control (negative = decrease, positive = increase), % at 10 µM | AID 488927 | HEK293 TRPC4/mu-opioid, membrane potential fluorescence | shares compounds with TRPC6 inhibitor;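 active = membrane potential signal moved up or down beyond 5 SD of buffer control wells, in both duplicate plates, actives on both sides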;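 note: plate controls were assay buffer wells for no effect and DAMGO maximal-effect wells for full effect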
TRPC4/MOR inh 2: second selectivity test of TRPC6 modulators against mouse TRPC4 | shares compounds with TRPC6 inhibitor | HEK293 TRPC4/mu-opioid, membrane potential dye fluorescence; stimulated with maximal-effect DAMGO | inhibition, % at 10 µM | hit rate 55% among 2,400 | AID 488928;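 active = drop in membrane potential signal beyond 5 SD of the control wells in both duplicate plates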;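 note: TRPC4 counter screen for TRPC6 hits run under conditions tuned for TRPC6 not TRPC4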
TRPC6 inh conf: confirmation of mouse TRPC6 inhibitors; shares compounds with TRPC6 inhibitor; HEK293-TRPC6, membrane potential dye, ACh-evoked depolarization; inhibition, % at 10 µM; hit rate 43% among 3,300; AID 488960;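 active = fluorescence ratio falls more than 5 SD below the full-stimulation control mean, in both duplicate runs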;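 note: integrated fluorescence ratio of peak minus minimum over baseline after agonist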
TRPC6 act conf: confirmation of mouse TRPC6 activators; shares compounds with TRPC6 inhibitor; HEK293-TRPC6 membrane potential dye fluorescence, FDSS; activation, % at 10 µM; hit rate 11% among 2,800; AID 488961;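 active = ratio signal rise beyond 5 SD above unstimulated control wells' mean, seen in both duplicate runs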;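 note: plate controls were buffer EC0 wells for no effect and acetylcholine ECmax response for full effect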
Starred values were filed as active, the others as inactive.

`CCC[N+]1(CC#CCC(c2ccccc2)c2ccccc2)CCCCC1` gave TRPC6 inhibitor -5.2*, TRPC4 agonist inactive, TRPC4 PAM inactive, TRPC4 block inactive, TRPC6 activator inactive, HEK293 MPD ctr-2 inactive, HEK293 MPD ctr 2-2 inactive, TRPC4/MOR mod 12%*, TRPC4/MOR inh 2 inactive, TRPC6 inh conf 42%* and TRPC6 act conf inactive.
Screening Cc1ccc(O)c(Sc2cc(C)ccc2O)c1 returned TRPC6 inhibitor -8.4*, TRPC4 agonist inactive, TRPC4 PAM inactive, TRPC4 block -6*, TRPC6 activator inactive, TRPC4 sel inh 2 inactive, TRPC4 spec -13%*, HEK293 MPD ctr 2-1 inactive, HEK293 MPD ctr-1 -141%*, TRPC6 inh conf 71%* and TRPC6 act conf inactive.
Screening COc1ccc(C(=O)NNC(=S)NC(=O)c2ccc(Br)o2)cc1OC returned TRPC6 inhibitor inactive, TRPC4 agonist inactive, TRPC4 PAM inactive, TRPC4 block inactive and TRPC6 activator inactive.
Screening COc1cc(Nc2c3ccccc3nc3ccccc23)cc(OC)c1OC returned TRPC6 inhibitor -7.1*, TRPC4 agonist inactive, TRPC4 PAM inactive, TRPC4 block inactive, TRPC6 activator inactive, HEK293 MPD ctr-2 -132%*, HEK293 MPD ctr 2-2 inactive, TRPC4/MOR mod -38%*, TRPC4/MOR inh 2 60%*, TRPC6 inh conf inactive and TRPC6 act conf inactive.
For COCCNC(=S)N(CCc1c(C)[nH]c2ccc(F)cc12)Cc1cccnc1 the results were TRPC6 inhibitor inactive, TRPC4 agonist inactive, TRPC4 PAM inactive, TRPC4 block inactive and TRPC6 activator inactive.
Screening CNS(=O)(=O)c1cccc(C(=O)OCc2cc(=O)oc3c(C)c(O)ccc23)c1 returned TRPC6 inhibitor -6.3*, TRPC4 agonist inactive, TRPC4 PAM inactive, TRPC4 block inactive, TRPC6 activator inactive, HEK293 MPD ctr-2 inactive, HEK293 MPD ctr 2-2 inactive, TRPC4/MOR mod inactive, TRPC4/MOR inh 2 54%*, TRPC6 inh conf inactive and TRPC6 act conf inactive.
`CCCCNC(=O)N1CCc2[nH]c3ccccc3c2C1` gave TRPC6 inhibitor -6.1*, TRPC4 agonist inactive, TRPC4 PAM inactive, TRPC4 block inactive, TRPC6 activator inactive, HEK293 MPD ctr-2 inactive, HEK293 MPD ctr 2-2 inactive, TRPC4/MOR mod inactive, TRPC4/MOR inh 2 inactive and TRPC6 inh conf 72%*.

Bioassay records (PubChem)
